ChEMBL document CHEMBL4145496, “In vitro antiplasmodial efficacy of synthetic coumarin-triazole analogs” (Eur J Med Chem, 2018)
Converted amounts (≈) assume the structure as drawn. The source made the active and inactive calls. No cut-off for these calls is given here.

How the values were obtained:
Plasmodium falciparum = test: Antimalarial activity against chloroquine-sensitive Plasmodium falciparum 3D7 erythrocytic stage after 48 hrs by Giemsa staining-based microscopic analysis; assay type: functional, organism-based; settings: 3D7, 48 h
How it was run: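 Parasites kept in human O+ erythrocytes in RPMI 1640 with HEPES, NaHCO3, L-glutamine, gentamicin and Albumax II, under 3% O2/4% CO2/93% N2 at 37 °C. DMSO stocks (1 mg/ml) diluted into gentamicin-free RPMI. Graded concentrations for 48 h at 37 °C, medium changed at 24 h, in triplicate. Parasites counted per about 4000 erythrocytes on Giemsa thin smears. IC50 taken from semi-log plots.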

[1] = Cytotoxicity against human HuH7 cells assessed as reduction in cell viability after 72 hrs by MTT assay; assay type: cell-based, Huh-7
How it was run: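 Huh-7 monolayers grown in DMEM at 37 °C in 5% CO2. Cells seeded at about 20,000 per well and left 24 h, then given fresh medium containing 1, 10, 20, 30, 50 or 100 μg/mL compound for 72 h. Viability read by MTT, absorbance at 570 nm.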

[2] = molecular target: DNA gyrase (Escherichia coli) (UniProt P0AES6+P0AES4); test: Inhibition of Escherichia coli DNA gyrase assessed as inhibition of enzyme-mediated supercoiling of relaxed pHOT1 DNA substrate at IC50 after 1 hr by ethidium bromide staining based agarose gel electrophoresis; assay type: protein-complex assay

SMILES | IC50 (Plasmodium falciparum) | CC50 at 72 h [1] | inhibition [2]
Cc1cc(F)ccc1-n1cc(COc2ccc3c(C)cc(=O)oc3c2)nn1 | 12.8 µg/mL (≈ 35 µM) | > 100 µg/mL | –
COc1cc(-n2cc(COc3ccc4c(C)cc(=O)oc4c3)nn2)cc(OC)c1OC | 11.1 µg/mL (≈ 26.1 µM) | > 100 µg/mL | –
COC(=O)Cn1cc(COc2ccc3c(C)cc(=O)oc3c2)nn1 | 3.3 µg/mL (≈ 10 µM) | > 100 µg/mL | –
Cc1cc(=O)oc2cc(OCc3cn(-c4ccccc4F)nn3)ccc12 | 2.48 µg/mL (≈ 7.06 µM) | > 100 µg/mL | –
Cc1cc(=O)oc2cc(OCc3cn(Cc4ccc([N+](=O)[O-])cc4)nn3)ccc12 | 2.23 µg/mL (≈ 5.68 µM) | > 100 µg/mL | –
Cc1cc(=O)oc2cc(OCc3cn(-c4ccc(F)cc4F)nn3)ccc12 | 15.4 µg/mL (≈ 41.7 µM) | > 100 µg/mL | –
Cc1cc(=O)oc2cc(OCc3cn(-c4ccc(Oc5ccccc5)cc4)nn3)ccc12 | 4.56 µg/mL (≈ 10.7 µM) | > 100 µg/mL | –
Cc1cc(=O)oc2cc(OCc3cn(Cc4ccccc4)nn3)ccc12 | 6.4 µg/mL (≈ 18.4 µM) | > 100 µg/mL | –
Cc1cc(=O)oc2cc(OCc3cn(-c4ccc(F)cc4)nn3)ccc12 | 6.43 µg/mL (≈ 18.3 µM) | > 100 µg/mL | –
Cc1cc(=O)oc2cc(OCc3cn(-c4ccc(OC(F)(F)F)cc4)nn3)ccc12 | 5 µg/mL (≈ 12 µM) | > 100 µg/mL | –
Cc1cc(C)cc(-n2cc(COc3ccc4c(C)cc(=O)oc4c3)nn2)c1 | 0.893 µg/mL (≈ 2.47 µM) | > 100 µg/mL | Active
Cc1cc(=O)oc2cc(OCc3cn(CCO)nn3)ccc12 | 3.36 µg/mL (≈ 11.2 µM) | > 100 µg/mL | –
Cc1cc(=O)oc2cc(OCc3cn(-c4ccnc5cc(Cl)ccc45)nn3)ccc12 | 10.6 µg/mL (≈ 25.3 µM) | > 100 µg/mL | –
Cc1cc(=O)oc2cc(OCc3cn(-c4cccc(F)c4)nn3)ccc12 | 9.46 µg/mL (≈ 26.9 µM) | > 100 µg/mL | –
Cc1cc(=O)oc2cc(OCc3cn(-c4ccccc4Cl)nn3)ccc12 | 8.94 µg/mL (≈ 24.3 µM) | > 100 µg/mL | –
Cc1cc(=O)oc2cc(OCc3cn(-c4ccc(Cl)cc4)nn3)ccc12 | 8.43 µg/mL (≈ 22.9 µM) | > 100 µg/mL | –
Cc1cc(=O)oc2cc(OCc3cn(-c4ccc(F)c(Cl)c4)nn3)ccc12 | 7.43 µg/mL (≈ 19.3 µM) | > 100 µg/mL | –
Cc1cc(=O)oc2cc(OCc3cn(-c4ccccc4[N+](=O)[O-])nn3)ccc12 | 6.86 µg/mL (≈ 18.1 µM) | > 100 µg/mL | –
Cc1cc(=O)oc2cc(OCc3c[nH]nn3)ccc12 | 1.82 µg/mL (≈ 7.06 µM) | > 100 µg/mL | –
Cc1ccc(-n2cc(COc3ccc4c(C)cc(=O)oc4c3)nn2)c(Cl)c1 | 1.5 µg/mL (≈ 3.92 µM) | > 100 µg/mL | Active
COc1ccc(-n2cc(COc3ccc4c(C)cc(=O)oc4c3)nn2)c(OC)c1 | 0.763 µg/mL (≈ 1.94 µM) | > 100 µg/mL | Active
CC(=O)Nc1ccc(-n2cc(COc3ccc4c(C)cc(=O)oc4c3)nn2)cc1 | 4.16 µg/mL (≈ 10.7 µM) | > 100 µg/mL | –
